Assay [1] can be described thus: Cytotoxicity against human SH-SY5Y cells after 72 hrs by MTS assay. The assay is classed as functional, cell-based. In outline: (§1)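 Neuroblastoma cells grown in DMEM with 2 mM L-glutamine, antibiotics and 10% FCS; viability read by MTS reduction. Triplicate assays, values within 10%. IC50 estimated graphically from dose−response curves of at least six inhibitor concentrations.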

In the next assay the test system is HeLa. The experiment in a line: Cytotoxicity against human HeLa cells after 72 hrs by colony formation assay. Format: functional, cell-based. In a few lines: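 HeLa cells, 100−150 per well, cultured 72 h at 37 °C under 5% CO2 with varying compound concentrations in MEM with 10% fetal calf serum plus penicillin/streptomycin. Colonies (clusters of ≥40 cells) counted after methylene blue staining. Duplicates, at least four concentrations; IC50 by least-squares fit to logarithm-probit analysis.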

The species named for another assay is Bos taurus. Put plainly: Inhibition of calf thymus DNA topoisomerase 1-mediated relaxation of supercoiled pBR322 plasmid DNA at 50 uM 30 mins by ethidium bromide staining.
Assay [2] in a line: Inhibition of porcine brain CK1delta/epsilon using CKS peptide and [gamma-33P]ATP as substrate after 30 mins. The arrangement: species or system Sus scrofa. In outline: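 CK1δ/ε affinity-purified on immobilized axin fragment. Reaction captured on P81 phosphocellulose, washed in 1% phosphoric acid, scintillation counted; blanks subtracted; activity as % of no-inhibitor control, DMSO controls.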

Assay [3] addresses Dual specificity tyrosine-phosphorylation-regulated kinase 1A (Homo sapiens, UniProt Q13627). The experiment in a line: Inhibition of human recombinant DYRK1A expressed in Escherichia coli using [gamma-33P]ATP after 30 mins. In outline:
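Enzyme (DYRK1A GST fusion purified on glutathione-agarose) assayed like CDK1/cyclin B: buffer C, 1 mg/mL histone H1, 15 μM [γ-33P]ATP, 30 min at 30 °C, P81 filter capture, scintillation counting, % of activity without inhibitor.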

The target of assay [4] is Glycogen synthase kinase-3 (Sus scrofa, UniProt B2LUN4+I6LNT8). The experiment in a line: Inhibition of porcine brain GSK-3alpha/beta using GS-1 peptide and [gamma-33P]ATP as substrate after 30 mins. In a few lines:
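GSK-3α/β purified on immobilized axin, diluted 1/100 in 1 mg/mL BSA with 10 mM DTT. Substrate GS-1 phosphopeptide (5 μL of 4 μM), buffer A pH 7.5, 15 μM [γ-33P]ATP, 30 min at 30 °C. Radioactivity on P81 paper counted; blank subtracted; results as % of activity without inhibitor.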

Assay [5] can be described thus: Inhibition of M-phase starfish oocytes CDK1/cyclin B using [gamma-33P]ATP after 30 mins. The arrangement: species or system Marthasterias glacialis. As to conditions: oocyte. In a few lines: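 CDK1/cyclin B extracted from oocytes in homogenization buffer, affinity-purified on p9CKShs1-Sepharose and eluted with free p9CKShs1. Activity measured in buffer C with 1 mg/mL histone H1 and 15 μM [γ-33P]ATP, 30 min at 30 °C. Read-out: 33P captured on P81 phosphocellulose by scintillation counting; blank subtracted; activity as % of uninhibited control; DMSO controls.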

The subject of the next assay is IMR-32. Put plainly: Cytotoxicity against human IMR32 cells after 72 hrs by MTS assay. Format: functional, cell-based. Particulars: IMR-32, 72 h. In outline: as §1

Molecules are shown by their SMILES. The source made the active and inactive calls. No cut-off for these calls is given here.

As to `COc1ccc(-c2c3c4cc(OC)c(O)cc4oc(=O)c3n3ccc4cc(O)c(OC)cc4c23)cc1O`, the IC50 in assay [1] is 40 nM; with HeLa, 32 nM; in assay [2] it was above 10000 nM; in assay [3] it was 35 nM; in assay [4] it was 5 nM; in assay [5] it was 70 nM. This compound also had an IC50 in the assay with IMR-32 of 19 nM. In the assay filed under Bos taurus, the inhibition entry was “Active”.
For the compound `COc1cc(-c2c3c4cc(OC)c(O)cc4oc(=O)c3n3ccc4cc(O)c(OC)cc4c23)ccc1O`, the inhibition result in the assay filed under Bos taurus is “Active”.
As to `CC[C@@]1(O)C(=O)OCc2c1cc1n(c2=O)Cc2cc3ccccc3nc2-1`, the inhibition entry in the assay listed under Bos taurus was “Active”.

For the origin of these results see ChEMBL document CHEMBL2424538, “Synthesis, resolution, and biological evaluation of atropisomeric (aR)- and (aS)-16-methyllamellarins N: unique effects of the axial chirality on the selectivity of protein kinases inhibition” (J Med Chem, 2013).
